Series [1] relates to HUVEC. Description: Inhibition of rhFGF2-induced HUVEC proliferation. Type of series: functional, cell-based. As to conditions: Homo sapiens; for minimal effective concentration: read-out: MEC. The gist of the method:
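HUVEC proliferation was induced with recombinant human FGF-2 in the presence of compound. Inhibition was reported as IC50 (μM) and as the minimum effective concentration.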

Series [2] concerns HUVEC. Kind of series: Cytotoxicity against HUVEC cells. Type of series: cell-based. The following applies: human. In short, it runs like this: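 Cytotoxicity was taken from HUVEC proliferation run without rhFGF-2 stimulation, and the value was reported as the minimum cytotoxic concentration.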
The target in series [3] is c-Jun N-terminal kinase, JNK (Homo sapiens) (UniProt P45983+P53779+P45984). Kind of series: Inhibition of recombinant human FGF2-induced JNK phosphorylation in HUVEC cells by Western blot. Type of series: cell-based. For orientation: A western blot detects proteins with antibodies after separation by electrophoresis.
Series [4] concerns the target RAC-alpha serine/threonine-protein kinase (Homo sapiens) (UniProt P31749). Kind of series: Inhibition of recombinant human FGF2-induced AKT phosphorylation in HUVEC cells by Western blot. Type of series: cell-based.
In series [5] the target is Fibroblast growth factor receptor 1 (Homo sapiens, UniProt P11362). Description: Inhibition of human FGFR1 expressed in insect cells by HTRF method. A general note: Time-resolved FRET reads energy transfer from a long-lived donor to a nearby acceptor.
Sequence of Fibroblast growth factor receptor 1 (P11362 whole entry): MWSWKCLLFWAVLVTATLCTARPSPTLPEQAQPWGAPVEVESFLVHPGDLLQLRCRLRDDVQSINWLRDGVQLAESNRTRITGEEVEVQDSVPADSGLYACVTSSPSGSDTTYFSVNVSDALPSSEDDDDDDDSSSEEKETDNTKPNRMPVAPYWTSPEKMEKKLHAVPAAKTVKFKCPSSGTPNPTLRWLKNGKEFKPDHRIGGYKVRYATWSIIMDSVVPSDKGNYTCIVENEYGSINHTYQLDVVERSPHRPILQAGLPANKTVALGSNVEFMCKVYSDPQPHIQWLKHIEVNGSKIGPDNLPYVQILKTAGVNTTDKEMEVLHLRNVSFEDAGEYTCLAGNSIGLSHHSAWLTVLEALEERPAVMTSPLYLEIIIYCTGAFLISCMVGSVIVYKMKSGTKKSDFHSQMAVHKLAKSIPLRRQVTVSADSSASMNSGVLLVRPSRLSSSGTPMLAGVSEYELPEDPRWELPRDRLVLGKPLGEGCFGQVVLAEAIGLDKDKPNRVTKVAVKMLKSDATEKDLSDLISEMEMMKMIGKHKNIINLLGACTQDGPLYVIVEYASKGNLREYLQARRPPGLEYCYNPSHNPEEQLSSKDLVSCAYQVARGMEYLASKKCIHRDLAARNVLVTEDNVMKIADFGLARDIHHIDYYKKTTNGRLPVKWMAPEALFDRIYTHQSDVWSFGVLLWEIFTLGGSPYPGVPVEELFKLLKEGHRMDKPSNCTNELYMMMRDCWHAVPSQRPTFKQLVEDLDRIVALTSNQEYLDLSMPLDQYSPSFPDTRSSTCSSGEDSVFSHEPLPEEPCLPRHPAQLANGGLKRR
Series [6] has as its target Vascular endothelial growth factor receptor 2 (Homo sapiens, UniProt P35968). Description: Inhibition of VEGFR2.
Series [7] deals with Platelet-derived growth factor receptor beta (Homo sapiens, UniProt P09619). Description: Inhibition of PDGFRbeta.
Sequence of Platelet-derived growth factor receptor beta (P09619 whole entry): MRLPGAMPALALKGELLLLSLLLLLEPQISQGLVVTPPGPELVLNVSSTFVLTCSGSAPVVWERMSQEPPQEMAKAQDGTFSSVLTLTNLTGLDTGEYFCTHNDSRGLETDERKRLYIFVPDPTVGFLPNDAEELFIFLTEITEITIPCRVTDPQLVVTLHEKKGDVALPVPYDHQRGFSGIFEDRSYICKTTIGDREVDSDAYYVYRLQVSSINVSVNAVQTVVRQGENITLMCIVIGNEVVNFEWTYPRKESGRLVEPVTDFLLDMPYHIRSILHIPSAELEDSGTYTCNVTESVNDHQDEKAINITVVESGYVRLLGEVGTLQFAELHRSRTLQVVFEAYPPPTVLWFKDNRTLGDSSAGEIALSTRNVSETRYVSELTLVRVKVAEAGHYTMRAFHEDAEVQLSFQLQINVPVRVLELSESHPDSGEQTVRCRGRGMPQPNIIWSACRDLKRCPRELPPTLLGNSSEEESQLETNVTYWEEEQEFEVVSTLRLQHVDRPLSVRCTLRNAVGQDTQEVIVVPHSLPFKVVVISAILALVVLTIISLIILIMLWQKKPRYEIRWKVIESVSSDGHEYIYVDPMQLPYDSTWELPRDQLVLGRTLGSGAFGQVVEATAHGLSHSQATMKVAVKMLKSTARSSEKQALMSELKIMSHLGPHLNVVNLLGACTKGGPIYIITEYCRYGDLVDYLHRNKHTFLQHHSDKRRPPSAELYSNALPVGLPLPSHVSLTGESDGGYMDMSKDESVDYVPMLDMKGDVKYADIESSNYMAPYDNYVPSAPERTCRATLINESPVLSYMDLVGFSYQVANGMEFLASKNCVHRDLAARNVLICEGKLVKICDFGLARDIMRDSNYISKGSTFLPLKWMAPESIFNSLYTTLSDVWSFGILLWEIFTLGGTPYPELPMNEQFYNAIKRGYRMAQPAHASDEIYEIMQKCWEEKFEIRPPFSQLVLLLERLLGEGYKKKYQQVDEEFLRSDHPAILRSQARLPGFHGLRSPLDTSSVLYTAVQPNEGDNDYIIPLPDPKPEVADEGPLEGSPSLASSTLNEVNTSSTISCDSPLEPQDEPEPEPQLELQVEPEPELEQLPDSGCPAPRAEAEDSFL
In series [8] the test system is HUVEC. Description: Inhibition of recombinant human FGF2-induced ERK phosphorylation in HUVEC cells by Western blot. Type of series: cell-based.
Series [9] addresses Epidermal growth factor receptor (Homo sapiens, UniProt P00533).
Series [10] concerns HUVEC. Description: Antiangiogenic activity in HUVEC cells assessed incomplete narrow tube formation after 4 hrs by tube formation assay. Type of series: functional, cell-based. The following applies: Homo sapiens. In short, it runs like this:
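HUVEC seeded onto wells coated with Matrigel, with compound present at 1, 3, 10 and 25 μM; FGF-2-stimulated and untreated controls included. After 4 h at 37 °C, cultures were fixed with glutaraldehyde and the length of the capillary-like tubes was measured. Data are means + SD of four wells from a representative experiment.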

Calls of active or inactive are those of the source. The rule behind the calls is not given here.

Sequence of Vascular endothelial growth factor receptor 2 (P35968 whole entry): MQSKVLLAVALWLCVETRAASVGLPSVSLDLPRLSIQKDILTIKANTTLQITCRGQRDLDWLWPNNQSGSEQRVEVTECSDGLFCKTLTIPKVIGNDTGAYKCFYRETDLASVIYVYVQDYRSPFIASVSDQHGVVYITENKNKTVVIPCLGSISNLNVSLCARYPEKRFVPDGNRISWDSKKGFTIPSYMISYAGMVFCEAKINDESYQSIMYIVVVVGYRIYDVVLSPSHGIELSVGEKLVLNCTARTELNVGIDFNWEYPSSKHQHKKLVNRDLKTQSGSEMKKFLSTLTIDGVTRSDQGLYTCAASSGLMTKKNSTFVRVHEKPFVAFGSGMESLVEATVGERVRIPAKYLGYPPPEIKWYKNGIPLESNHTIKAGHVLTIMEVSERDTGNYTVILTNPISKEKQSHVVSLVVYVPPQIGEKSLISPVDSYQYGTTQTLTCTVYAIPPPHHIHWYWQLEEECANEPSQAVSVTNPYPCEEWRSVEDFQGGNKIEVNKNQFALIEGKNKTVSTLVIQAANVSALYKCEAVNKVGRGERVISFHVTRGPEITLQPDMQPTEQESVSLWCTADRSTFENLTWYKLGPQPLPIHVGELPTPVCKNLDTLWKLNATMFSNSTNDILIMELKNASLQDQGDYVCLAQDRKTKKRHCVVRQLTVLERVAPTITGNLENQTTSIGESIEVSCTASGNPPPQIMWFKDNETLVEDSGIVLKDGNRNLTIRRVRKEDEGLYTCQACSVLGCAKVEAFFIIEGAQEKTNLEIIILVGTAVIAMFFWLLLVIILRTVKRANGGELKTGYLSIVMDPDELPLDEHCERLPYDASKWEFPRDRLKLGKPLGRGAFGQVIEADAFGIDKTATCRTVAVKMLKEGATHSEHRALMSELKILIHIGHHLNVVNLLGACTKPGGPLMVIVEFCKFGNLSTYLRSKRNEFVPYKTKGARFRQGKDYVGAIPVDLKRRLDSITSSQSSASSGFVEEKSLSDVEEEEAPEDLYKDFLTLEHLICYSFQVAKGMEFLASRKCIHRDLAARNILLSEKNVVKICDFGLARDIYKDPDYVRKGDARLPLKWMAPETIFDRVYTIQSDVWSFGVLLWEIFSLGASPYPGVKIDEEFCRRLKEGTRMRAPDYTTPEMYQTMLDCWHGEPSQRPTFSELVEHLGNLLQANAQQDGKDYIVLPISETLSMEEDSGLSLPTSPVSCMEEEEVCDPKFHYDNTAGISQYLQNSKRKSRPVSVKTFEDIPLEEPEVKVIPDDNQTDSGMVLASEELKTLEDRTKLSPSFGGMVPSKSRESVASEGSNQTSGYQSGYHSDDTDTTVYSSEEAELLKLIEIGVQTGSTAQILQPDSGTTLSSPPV
Sequence of Epidermal growth factor receptor (P00533 whole entry): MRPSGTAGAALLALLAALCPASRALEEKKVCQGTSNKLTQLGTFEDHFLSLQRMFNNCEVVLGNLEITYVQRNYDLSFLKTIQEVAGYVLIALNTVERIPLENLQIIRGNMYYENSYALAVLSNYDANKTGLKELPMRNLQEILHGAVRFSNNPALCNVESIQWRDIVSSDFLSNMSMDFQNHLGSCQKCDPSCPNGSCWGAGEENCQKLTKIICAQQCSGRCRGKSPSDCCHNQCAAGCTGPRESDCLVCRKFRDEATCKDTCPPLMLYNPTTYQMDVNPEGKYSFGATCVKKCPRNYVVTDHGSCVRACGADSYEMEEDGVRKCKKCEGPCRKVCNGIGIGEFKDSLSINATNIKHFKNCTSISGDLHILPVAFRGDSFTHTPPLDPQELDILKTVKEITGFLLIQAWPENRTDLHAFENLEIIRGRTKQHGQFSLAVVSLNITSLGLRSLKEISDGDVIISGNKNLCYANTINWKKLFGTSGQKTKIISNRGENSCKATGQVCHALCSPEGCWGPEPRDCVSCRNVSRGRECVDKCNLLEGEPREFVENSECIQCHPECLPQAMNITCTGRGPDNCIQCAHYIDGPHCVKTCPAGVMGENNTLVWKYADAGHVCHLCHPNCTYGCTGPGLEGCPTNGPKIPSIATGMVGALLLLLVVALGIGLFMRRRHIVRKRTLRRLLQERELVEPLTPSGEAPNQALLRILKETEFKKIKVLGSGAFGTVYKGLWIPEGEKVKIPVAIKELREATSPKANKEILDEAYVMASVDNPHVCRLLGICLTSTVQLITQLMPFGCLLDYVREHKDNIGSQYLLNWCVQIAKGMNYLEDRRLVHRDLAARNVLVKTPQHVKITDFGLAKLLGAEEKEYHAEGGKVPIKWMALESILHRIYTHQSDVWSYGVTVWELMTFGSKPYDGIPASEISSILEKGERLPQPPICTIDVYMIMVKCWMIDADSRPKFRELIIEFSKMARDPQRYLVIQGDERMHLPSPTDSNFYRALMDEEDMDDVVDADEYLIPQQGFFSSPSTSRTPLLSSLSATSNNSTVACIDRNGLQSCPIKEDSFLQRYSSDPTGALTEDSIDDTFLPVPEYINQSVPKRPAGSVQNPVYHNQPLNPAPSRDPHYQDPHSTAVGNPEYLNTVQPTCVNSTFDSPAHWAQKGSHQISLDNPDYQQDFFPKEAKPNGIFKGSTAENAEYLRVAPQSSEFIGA
Sequence of RAC-alpha serine/threonine-protein kinase (Homo sapiens) (P31749 whole entry): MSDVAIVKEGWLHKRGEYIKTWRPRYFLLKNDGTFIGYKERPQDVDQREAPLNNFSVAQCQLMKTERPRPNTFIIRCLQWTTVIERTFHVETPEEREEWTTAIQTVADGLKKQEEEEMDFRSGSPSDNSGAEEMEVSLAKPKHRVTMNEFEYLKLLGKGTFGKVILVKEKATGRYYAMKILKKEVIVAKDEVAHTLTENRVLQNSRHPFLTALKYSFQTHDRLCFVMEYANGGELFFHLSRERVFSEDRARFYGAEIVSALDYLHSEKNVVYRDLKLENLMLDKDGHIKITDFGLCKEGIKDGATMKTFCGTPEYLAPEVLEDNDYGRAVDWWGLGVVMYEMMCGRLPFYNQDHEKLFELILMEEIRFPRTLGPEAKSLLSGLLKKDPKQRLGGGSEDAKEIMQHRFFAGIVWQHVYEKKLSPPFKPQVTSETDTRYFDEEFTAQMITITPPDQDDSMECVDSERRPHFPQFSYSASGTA

Regarding `Cc1[nH]c(/C=C2\C(=O)Nc3ccc(C(=O)NNc4ccccc4[N+](=O)[O-])cc32)c(C)c1CCC(=O)O`, the minimal effective concentration in series [1] stood at 50 µM. In [2], this compound came in with an Activity of 50 µM.

Regarding `Cc1[nH]c(/C=C2\C(=O)Nc3ccc(C(=O)NNc4ccc(C#N)cc4)cc32)c(C)c1CCC(=O)O`, the minimal effective concentration in [1] was > 50 µM. This compound came in with an Activity in series [2] of 50 µM.

The IC50 is the concentration needed to halve the response being measured. Lower therefore signals inhibition by little substance. Take `Cc1[nH]c(/C=C2\C(=O)Nc3ccc(C(=O)NNc4ccccc4)cc32)c(C)c1CCC(=O)O`: the result in series [3], in series [4] and in [8] was Active. In addition, the IC50 in series [1] is 27400 nM; in series [5], 100 nM; in series [6], 70 nM; in [7], 40 nM; in [9], 3480 nM. For the same compound, in [1], the minimal effective concentration is 10 µM. Moreover, the Activity in [2] is 50 µM; in series [10] it was “Dose-dependent effect”.

As to `Cc1[nH]c(/C=C2\C(=O)Nc3ccccc32)c(C)c1CCC(=O)O` [ORANTINIB], in series [1], the half-maximal inhibitory concentration (IC50) is > 50000 nM and the minimal effective concentration turned out to be 10 µM. In series [7], the half-maximal inhibitory concentration (IC50) came to 50 nM.

Turning to `Cc1[nH]c(/C=C2\C(=O)Nc3ccc(C(=O)NNc4ccccc4Cl)cc32)c(C)c1CCC(=O)O`, the minimal effective concentration in series [1] is 50 µM.

On to `Cc1[nH]c(/C=C2\C(=O)Nc3ccc(C(=O)NNc4ccc(C(F)(F)F)cc4)cc32)c(C)c1CCC(=O)O`, for which, in series [1], the minimal effective concentration is 50 µM. Besides, the Activity in [2] stood at 50 µM.

`COc1cc(OC)cc(-c2ccc3c(c2)NC(=O)/C3=C\c2[nH]c(C)c(CCC(=O)O)c2C)c1`: the IC50 in series [1] is 18200 nM; in series [5], 520 nM; in series [6] it was 930 nM; in series [7], 780 nM; in [9] it was > 100000 nM.

The values are drawn from ChEMBL document CHEMBL1143293, “5-Substituted pyrido[2,3-d]pyrimidine, an inhibitor against three receptor tyrosine kinases” (Bioorg Med Chem Lett, 2009).
